Active and inactive are the calls of the source. The rule behind the calls is not given here.
Columns and labels:
[1] = test system: Trypanosoma brucei rhodesiense; assay: Antitrypanosomal activity against Trypanosoma brucei rhodesiense STIB900 measured after 6 hrs by alamar blue dye based fluorimetry analysis; type: functional, organism-based; settings: STIB900, 6 h
[2] = Selectivity index, ratio of CC50 for Swiss mouse peritoneal macrophages to IC50 for antileishmanial activity against amastigote form of Leishmania infantum MHOM/MA(BE)/67 infected in Swiss mouse peritoneal macrophages; type: toxicity; settings: read-out: Ratio CC50/IC50
How it was run: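 Ratio of macrophage CC50 to L. infantum amastigote IC50, both taken from the same 5-day macrophage assay.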

[3] = test system: Trypanosoma cruzi; assay: Antitrypanosomal activity against nifurtimox-sensitive Trypanosoma cruzi Tulahuen CL2 infected in human MRC-5 SV2 cells assessed as inhibition of parasite growth measured after 7 days by spectrophotometric analysis; type: functional, organism-based; settings: Tulahuen CL2, MRC-5 SV2, 168 h
[4] = Selectivity index, ratio of CC50 for human MRC-5 SV2 cells to IC50 for antitrypanosomal activity against nifurtimox-sensitive Trypanosoma cruzi Tulahuen CL2 infected in human MRC-5 SV2 cells; type: toxicity, cell-based; settings: read-out: Ratio CC50/IC50
How it was run: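 Ratio of MRC-5SV2 CC50 (3-day resazurin assay) to IC50 against T. cruzi amastigotes in MRC-5SV2 cells (7-day CPRG assay).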

[5] = Cytotoxicity against Swiss mouse peritoneal macrophages assessed as cell detachment, lysis and granulation measured after 5 days by microscopic analysis; type: cell-based, Peritoneal macrophage; settings: time 5 day
How it was run: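 Scored within the Leishmania macrophage assay over 5 days: detachment, lysis and granulation judged semi-quantitatively by microscopy across at least 500 cells. CC50 derived from % reduction in normal cells versus untreated wells.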

[6] = test system: Leishmania infantum; assay: Antileishmanial activity against amastigote form of Leishmania infantum MHOM/MA(BE)/67 infected in Swiss mouse peritoneal macrophages assessed as reduction in parasite growth treated at 2 hrs post-infection and measured after 5 days by Giemsa staining based microscopic analysis; type: functional, organism-based; settings: MHOM/MA(BE)/67, Peritoneal macrophage
How it was run: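 Swiss mouse peritoneal macrophages, harvested after 2-day potato-starch stimulation, infected 48 h after plating; compounds added 2 h post-infection.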

[7] = Cytotoxicity against human MRC-5 SV2 cells assessed as reduction in cell growth measured after 3 days by resazurin dye based fluorometric analysis; settings: time 3 day
[8] = Cytotoxicity against Swiss Webster mouse 2D cardiomyocytes assessed as reduction in cell viability measured after 48 hrs by PrestoBlue assay; parameters: species or system Cardiac Muscle Cell; settings: read-out: LC50
How it was run: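 Mouse embryo heart cells as monolayer (2D) or 3D aggregates (25 × 10³ cells/well on 1% agarose). Uninfected cultures exposed 48 h to rising concentrations. Morphology checked by light microscopy; viability read by PrestoBlue; CC₅₀ determined.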

[9] = test system: Trypanosoma cruzi; assay: Antitrypanosomal activity against Trypanosoma cruzi Y bloodstream trypomastigotes assessed as inhibition of parasite growth incubated for 24 hrs by light microscopy; type: functional, organism-based
[10] = test system: Trypanosoma cruzi; assay: Antitrypanosomal activity against intracellular amastigote form of Trypanosoma cruzi Y infected in Swiss Webster mouse cardiomyocytes assessed as inhibition of parasite growth incubated for 48 hrs by Giemsa staining based microscopic analysis; type: functional, organism-based; settings: Cardiac muscle cell
How it was run: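 Primary 2D mouse embryo cardiac cell cultures, infected for 24 h, then washed and exposed for 48 h at 37 °C to a serial dilution. Cells fixed and stained with Giemsa; infected cells and parasites per infected cell scored in 200 host cells. Activity expressed from the inhibition index; two independent experiments run in duplicate.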

[11] = Toxicity in Swiss webster mouse infected with Trypanosoma cruzi Y trypomastigotes assessed as animal survival at 100 mg/kg, po qd for 5 days treatment started at 6 days post-infection and measured at 34 days post-infection; type: organism-based; settings: in vivo, time 29 day
How it was run: (§1)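 Male Swiss Webster mice (18−20 g, 4−5 weeks) were infected i.p. with 10⁴ Y-strain bloodstream trypomastigotes from a donor mouse. Only mice with detectable parasitemia were treated, in groups of six. Oral gavage was given on days 6–10 post-infection, b.i.d. or q.d. as listed, in 10% Tween 80 vehicle, freshly prepared. Infected vehicle controls were included. Mortality was checked daily to 34 dpi as cumulative percentage.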

[12] = test system: Trypanosoma cruzi; assay: Antitrypanosomal activity against Trypanosoma cruzi strain Y bloodstream trypomastigotes infected in Swiss Webster mouse assessed as reduction in parasitemia at 100 mg/kg, po qd for 5 days treatment started at 6 days post-infection and measured at 8 days post-infection by light microscopic analysis; type: functional, organism-based; settings: time 2.0 day
How it was run: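 Male Swiss Webster mice, 18–20 g, six per group; only mice with detectable parasitemia treated. Oral gavage for 5 consecutive days (6–10 dpi); test compound given b.i.d. in 10% Tween 80, benznidazole once daily, formulations freshly prepared. Parasitemia counted by light microscopy in 5 μL blood; mortality checked daily to 34 dpi.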

[13] = Toxicity in Swiss webster mouse infected with Trypanosoma cruzi Y trypomastigotes assessed as animal survival at 10 mg/kg, po qd for 5 days treatment started at 6 days post-infection and measured at 34 days post-infection; type: organism-based; settings: in vivo, 696 h, time 29 day; how it was run: as §1
[14] = test system: Trypanosoma cruzi; assay: Antitrypanosomal activity against nifurtimox-sensitive Trypanosoma cruzi Tulahuen CL2 infected in Swiss mouse peritoneal macrophages assessed as inhibition of parasite growth measured after 7 days by spectrophotometric analysis; type: functional, organism-based; settings: Tulahuen CL2, Peritoneal macrophage, 168 h

SMILES | EC50 [1] [µM] | selectivity ratio [2] | IC50 [3] [µM] | selectivity ratio [4] | CC50 at 120 h [5] [µM] | IC50 [6] [µM] | CC50 at 72 h [7] [µM] | CC50 at 48 h [8] [µM] | IC50 [9] [µM] | IC50 [10] [µM] | survival at 696 h [11] [%] | Activity [12] | Activity [13] | IC50 [14] [µM]
Nc1ncnc2c1ccn2[C@@H]1O[C@H](CO)C[C@H]1O | 0.00052 | – | – | – | – | – | – | – | – | – | – | – | – | –
Nc1ncnc2c1ccn2[C@@H]1O[C@H](CO)[C@@H](O)[C@H]1O [TUBERCIDIN] | 0.036 | – | – | – | – | – | – | – | – | – | – | – | – | –
Nc1ncnc2c1c(-c1c[nH]nn1)nn2[C@@H]1O[C@H](CO)[C@@H](O)[C@H]1O | – | > 1 | 0.43 | 1 | > 64 | 43.1 | 0.6 | – | – | – | – | – | – | –
Nc1ncnc2c1cnn2[C@@H]1O[C@H](CO)[C@@H](O)[C@H]1O | – | > 60 | 0.29 | > 219 | > 64 | 1.06 | > 64 | > 500 | > 81 | 2.46 | – | – | – | –
Nc1ncnc2c1c(Br)nn2[C@@H]1O[C@H](CO)[C@@H](O)[C@H]1O | – | > 2 | 4.37 | > 15 | > 64 | 29.4 | > 64 | – | – | – | – | – | – | –
Nc1ncnc2c1c(C#Cc1ccccc1)nn2[C@@H]1O[C@H](CO)[C@@H](O)[C@H]1O | – | > 1 | 29.4 | > 2 | > 64 | 49.4 | > 64 | – | – | – | – | – | – | –
Cc1nn([C@@H]2O[C@H](CO)[C@@H](O)[C@H]2O)c2ncnc(N)c12 | – | 1 | 4.68 | 12 | 40 | 32.7 | 57.5 | – | – | – | – | – | – | –
Nc1ncnc2[nH]ncc12 | – | > 355 | 0.57 | 5 | > 64 | 0.18 | 2.46 | – | – | – | – | – | – | –
Nc1ncnc2c1c(I)nn2[C@@H]1O[C@H](CO)[C@@H](O)[C@H]1O | – | > 2 | 12.6 | 2 | > 64 | 25.4 | 25.4 | – | – | – | – | – | – | –
N#Cc1nn([C@@H]2O[C@H](CO)[C@@H](O)[C@H]2O)c2ncnc(N)c12 | – | > 8 | 0.95 | 36 | > 64 | 8 | 34.6 | – | – | – | – | – | – | –
O=C(Cn1ccnc1[N+](=O)[O-])NCc1ccccc1 [BENZNIDAZOLE] | – | – | – | – | – | – | – | – | – | – | 100 | Active | Non-Toxic | 1.96
Nc1ncnc2c1c(-c1ccccn1)nn2[C@@H]1O[C@H](CO)[C@@H](O)[C@H]1O | – | 1 | 30.1 | 1 | > 64 | ≥ 50.8 | 36.4 | – | – | – | – | – | – | –
Nc1ncnc2c1c(Cl)nn2[C@@H]1O[C@H](CO)[C@@H](O)[C@H]1O | – | > 1 | 2.89 | > 22 | > 64 | > 64 | > 64 | – | – | – | – | – | – | –

Source: ChEMBL document CHEMBL4811241, “Revisiting Pyrazolo[3,4-d]pyrimidine Nucleosides as Anti-Trypanosoma cruzi and Antileishmanial Agents” (J Med Chem, 2021)
